Calls of active or inactive are those of the source. The calls are words filed in the database; no cut-off is given here.
Legend:
[1] = Half life in human liver microsomes at 0.1 mM in presence of NADPH by LC-MS analysis; type: ADME, microsome
[2] = target: Free fatty acid receptor 1 (Homo sapiens, UniProt O14842); test: Agonist activity at human GPR40 expressed in HEK293 cells assessed as increase in calcium mobilization by Fluo-8 dye based fluorescence assay; type: functional, cell-based
[3] = Half life in mouse liver microsomes at 0.1 mM in presence of NADPH by LC-MS analysis; type: ADME, microsome
[4] = Apparent permeability across apical to basolateral side in human Caco2 cells by LC-MS analysis; type: ADME, cell-based; conditions: caco-2
[5] = Efflux ratio of permeability from […] in human Caco2 cells by LC-MS analysis; type: ADME, cell-based; conditions: caco-2
Mus musculus = test: Antidiabetic activity in ICR mouse assessed as reduction in blood glucose AUC (0 to 120 mins) at 100 mg/kg, po dosed 30 minutes prior to glucose challenge by OGTT; type: functional, organism-based
Method in brief: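 ICR mice (n=8) received compound orally before an oral glucose load of 2.5 g/kg. […] Comparison was against vehicle control by Student's t-test.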

[6] = Ratio of drug uptake in ICR mouse brain to plasma at 30 mg/kg, po measured at 1 hr by LC-MS analysis; type: ADME, organism-based; conditions: read-out: BPR
Method in brief: (§1)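 Male ICR mice received 30mg/kg orally, n = 3. Mice were sacrificed at 0.75 h or 1 h depending on compound. Total drug in brain or liver was divided by plasma drug to give the distribution ratio.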

[7] = Ratio of drug uptake in ICR mouse liver to plasma at 30 mg/kg, po measured at 1 hr by LC-MS analysis; type: ADME, organism-based; method in brief: as §1
[8] = target: Free fatty acid receptor 1 (Rattus norvegicus, UniProt Q8K3T4); test: Agonist activity at rat GPR40; type: functional
[9] = target: Free fatty acid receptor 1 (Mus musculus, UniProt Q76JU9); test: Agonist activity at mouse GPR40; type: functional
[10] = Cmax in ICR mouse at 30 mg/kg, po by LC-MS analysis; type: ADME, organism-based; design: dose 30 mg/kg, route oral; conditions: in vivo
Method in brief: (§2)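 Male ICR mice, single oral dose of 30mg/kg, n = 3 per compound; vehicle 0.1% Tween-80 in 1% hydropropylcellulose sodium. Plasma sampled over time to derive pharmacokinetic parameters.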

[11] = AUC (0 to 8 hrs) in ICR mouse at 30 mg/kg, po by LC-MS analysis; type: ADME, organism-based; design: dose 30 mg/kg, time < 8 hr, route oral; conditions: in vivo; method in brief: as §2
[12] = Half life in ICR mouse at 30 mg/kg, po by LC-MS analysis; type: ADME, organism-based; conditions: in vivo; method in brief: as §2
[13] = Tmax in ICR mouse at 30 mg/kg, po by LC-MS analysis; type: ADME, organism-based; conditions: in vivo; method in brief: as §2
[14] = Ratio of drug uptake in rat brain to plasma; type: ADME; conditions: read-out: BPR
[15] = Ratio of drug uptake in ICR mouse liver to plasma at 30 mg/kg, po measured at 0.75 hrs by LC-MS analysis; type: ADME, organism-based
Method in brief: (§3)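 Male ICR mice (n = 3) were dosed orally at 30 mg/kg and sacrificed at a set time point. The time point depended on the compound: 0.75 h for some and 1 h for others. Total drug in brain and liver was expressed as a ratio to total plasma drug (brain-to-plasma and liver-to-plasma distribution ratios).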

[16] = Ratio of drug uptake in ICR mouse brain to plasma at 30 mg/kg, po measured at 0.75 hrs by LC-MS analysis; type: ADME, organism-based; conditions: read-out: BPR; method in brief: as §3

Sequence of Free fatty acid receptor 1 (Mus musculus, UniProt Q76JU9) (Q76JU9 whole entry): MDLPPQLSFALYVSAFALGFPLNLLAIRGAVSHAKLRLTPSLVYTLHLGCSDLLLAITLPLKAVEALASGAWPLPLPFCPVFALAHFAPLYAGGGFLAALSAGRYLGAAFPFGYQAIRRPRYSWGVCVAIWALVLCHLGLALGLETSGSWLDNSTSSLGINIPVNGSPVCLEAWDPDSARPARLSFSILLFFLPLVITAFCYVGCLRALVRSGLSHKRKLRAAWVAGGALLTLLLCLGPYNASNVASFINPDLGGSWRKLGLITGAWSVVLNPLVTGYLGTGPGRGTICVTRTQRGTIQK
Sequence of Free fatty acid receptor 1 (Homo sapiens, UniProt O14842) (O14842 whole entry): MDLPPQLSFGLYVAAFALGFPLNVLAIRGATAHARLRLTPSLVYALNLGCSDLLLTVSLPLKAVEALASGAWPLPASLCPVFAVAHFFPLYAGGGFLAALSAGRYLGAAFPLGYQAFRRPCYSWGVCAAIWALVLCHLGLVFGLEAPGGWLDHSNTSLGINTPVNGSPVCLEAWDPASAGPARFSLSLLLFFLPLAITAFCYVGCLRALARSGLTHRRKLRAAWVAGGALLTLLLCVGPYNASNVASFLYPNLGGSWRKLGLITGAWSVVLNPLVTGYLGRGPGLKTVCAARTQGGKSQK
Sequence of Free fatty acid receptor 1 (Rattus norvegicus, UniProt Q8K3T4) (Q8K3T4 whole entry): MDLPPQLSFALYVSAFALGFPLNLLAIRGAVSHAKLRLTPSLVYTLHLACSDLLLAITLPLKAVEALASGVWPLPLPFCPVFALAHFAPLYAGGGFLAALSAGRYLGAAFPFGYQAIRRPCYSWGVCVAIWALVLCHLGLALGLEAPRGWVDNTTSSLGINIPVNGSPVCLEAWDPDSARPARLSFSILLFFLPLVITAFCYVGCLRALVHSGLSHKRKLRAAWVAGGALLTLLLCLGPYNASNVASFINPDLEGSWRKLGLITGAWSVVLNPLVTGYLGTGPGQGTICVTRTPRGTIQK

SMILES: CC#CC(CC(=O)O)c1ccc(OCc2ccc(C(=O)N3CCN(c4ccccc4)CC3)s2)cc1 (stereo not drawn)
- half-life at 100 µM [1]: 105 min
- EC50 [2]: 72 nM
- half-life at 100 µM [3]: 55 min

SMILES: CC#CC(CC(=O)O)c1ccc(OCc2ccc(C(=O)N3CCCc4ccccc43)s2)cc1 (stereo not drawn)
- EC50 [2]: 80 nM

SMILES: CC#CC(CC(=O)O)c1ccc(OCc2ccc(C(=O)N3CCC4(C=Cc5ccccc54)CC3)s2)cc1 (stereo not drawn)
- half-life at 100 µM [1]: 25 min
- EC50 [2]: 172 nM
- half-life at 100 µM [3]: 7 min
- Papp A→B [4]: 19.3 ×10⁻⁶ cm/s
- Ratio [5]: 0.3

SMILES: CC#CC(CC(=O)O)c1ccc(OCc2ccc(C(=O)N3CCN(c4cccnc4)CC3)s2)cc1 (stereo not drawn)
- EC50 [2]: 1140 nM

SMILES: CC#CC(CC(=O)O)c1ccc(OCc2ccc(C(=O)N3CCN(c4ccncc4)CC3)s2)cc1 (stereo not drawn)
- EC50 [2]: > 5000 nM

SMILES: CC#C[C@@H](CC(=O)O)c1ccc(OCc2ccc(C(=O)N[C@@H]3CCCc4ccccc43)cc2)cc1
- Activity (Mus musculus): Active
- Kp at 1 h [6]: 0.011
- Kp at 1 h [7]: 0.3
- EC50 [8]: 14 nM
- half-life at 100 µM [1]: 387 min
- EC50 [9]: 23 nM
- Cmax [10]: 15400 ng/mL
- EC50 [2]: 20 nM
- AUC(0-t) at 8 h [11]: 80000 ng·h/mL
- half-life at 100 µM [3]: 74 min
- Papp A→B [4]: 18.8 ×10⁻⁶ cm/s
- Ratio [5]: 0.9
- half-life [12]: 318 min
- Tmax [13]: 72 min

SMILES: CC#CC(CC(=O)O)c1ccc(OCc2ccc(C(=O)N3CCc4ccccc4C3)s2)cc1 (stereo not drawn)
- EC50 [2]: 57 nM

SMILES: CC#CC(CC(=O)O)c1ccc(OCc2ccc(C(=O)N3CCN(c4ccc(F)cc4)CC3)o2)cc1 (stereo not drawn)
- EC50 [2]: 308 nM

SMILES: CC#CC(CC(=O)O)c1ccc(OCc2ccc(C(=O)N3CCN(c4ccccn4)CC3)s2)cc1 (stereo not drawn)
- EC50 [2]: 138 nM

SMILES: CC#CC(CC(=O)O)c1ccc(OCc2ccc(C(=O)N3CCN(c4ccc([N+](=O)[O-])cc4)CC3)s2)cc1 (stereo not drawn)
- EC50 [2]: 231 nM

SMILES: O=C(O)CCc1ccc(OCc2ccc(C(=O)N3CCN(c4ccc(F)cc4)CC3)s2)cc1
- EC50 [2]: 610 nM

SMILES: CC#CC(CC(=O)O)c1ccc(OCc2ccc(C(=O)N3CCN(Cc4ccccc4)CC3)s2)cc1 (stereo not drawn)
- EC50 [2]: 155 nM

SMILES: CC#CC(CC(=O)O)c1ccc(OCc2ccc(C(=O)NC3CCCc4ccccc43)cc2)cc1 (stereo not drawn)
- EC50 [2]: 42 nM

SMILES: CC#CC(CC(=O)O)c1ccc(OCc2ccc(C(=O)N3CCN(c4ccc(F)cc4)CC3)cc2)cc1 (stereo not drawn)
- EC50 [2]: 114 nM

SMILES: CC#CC(CC(=O)O)c1ccc(OCc2ccc(C(=O)N3CCc4ccccc4C3)o2)cc1 (stereo not drawn)
- EC50 [2]: 50 nM

SMILES: CC#CC(CC(=O)O)c1ccc(OCc2ccc(C(=O)N3CCN(c4ccc(F)cc4)CC3)s2)cc1 (stereo not drawn)
- EC50 [2]: 54 nM

SMILES: CC#CC(CC(=O)O)c1ccc(OCc2cnc(C(=O)N3CCN(c4ccc(F)cc4)CC3)s2)cc1 (stereo not drawn)
- EC50 [2]: 203 nM

SMILES: CC#CC(CC(=O)O)c1ccc(OCc2ccc(C(=O)N3CCN(C)CC3)s2)cc1 (stereo not drawn)
- EC50 [2]: > 5000 nM

SMILES: CC#CC(CC(=O)O)c1ccc(OCc2ccc(C(=O)N3CCN(c4ccccc4F)CC3)s2)cc1 (stereo not drawn)
- EC50 [2]: 113 nM

SMILES: Cc1nc(-c2ccc(C(F)(F)F)cc2)sc1COc1ccc([C@H](CC(=O)O)c2ccon2)cc1
- Kp [14]: 0.02

SMILES: CC#CC(CC(=O)O)c1ccc(OCc2ccc(C(=O)N3CCN(c4ccc(Cl)cc4)CC3)s2)cc1 (stereo not drawn)
- EC50 [2]: 133 nM

SMILES: CC#CC(CC(=O)O)c1ccc(OCc2ccc(C(=O)N3CCN(c4cccc([N+](=O)[O-])c4)CC3)s2)cc1 (stereo not drawn)
- EC50 [2]: 187 nM

SMILES: O=C(O)CC(c1ccc(OCc2ccc(C(=O)N3CCN(c4ccc(F)cc4)CC3)s2)cc1)C1CC1 (stereo not drawn)
- EC50 [2]: > 1670 nM

SMILES: CC#CC(CC(=O)O)c1ccc(OCc2cnc(C(=O)N3CCc4ccccc4C3)s2)cc1 (stereo not drawn)
- EC50 [2]: 531 nM

SMILES: CC#CC(CC(=O)O)c1ccc(OCc2ccc(C(=O)NC3CCCc4ccccc43)s2)cc1 (stereo not drawn)
- EC50 [2]: 109 nM

SMILES: CC#C[C@H](CC(=O)O)c1ccc(OCc2ccc(C(=O)N3CCN(c4ccc(F)cc4)CC3)s2)cc1
- EC50 [2]: > 5000 nM

SMILES: CC#CC(CC(=O)O)c1ccc(OCc2ccc(C(=O)N3CCN(c4cccc(F)c4)CC3)s2)cc1 (stereo not drawn)
- EC50 [2]: 97 nM

SMILES: CC#CC(CC(=O)O)c1ccc(OCc2ccc(C(=O)N3CCC4(C=Cc5ccccc54)CC3)cc2)cc1 (stereo not drawn)
- half-life at 100 µM [1]: 9 min
- EC50 [2]: 179 nM
- half-life at 100 µM [3]: 6 min
- Papp A→B [4]: 10.9 ×10⁻⁶ cm/s
- Ratio [5]: 0.3

SMILES: CC#CC(CC(=O)O)c1ccc(OCc2ccc(C(=O)N3CCN(c4ccccc4[N+](=O)[O-])CC3)s2)cc1 (stereo not drawn)
- EC50 [2]: 94 nM

SMILES: CC#CC(CC(=O)O)c1ccc(OCc2ccc(C(=O)N3CCN(c4ccc(OC)cc4)CC3)s2)cc1 (stereo not drawn)
- EC50 [2]: 289 nM

SMILES: CC#CC(CC(=O)O)c1ccc(OCc2cnc(C(=O)NC3CCCc4ccccc43)s2)cc1 (stereo not drawn)
- EC50 [2]: 144 nM

SMILES: CC#CC(CC(=O)O)c1ccc(OCc2ccc(C(=O)N3CCc4ccccc4C3)cc2)cc1 (stereo not drawn)
- EC50 [2]: 106 nM

SMILES: CC#CC(CC(=O)O)c1ccc(OCc2ccc(C(=O)NC3CCCc4ccccc43)o2)cc1 (stereo not drawn)
- EC50 [2]: 133 nM

SMILES: CC#CC(CC(=O)O)c1ccc(OCc2ccc(C(=O)N3CCN(C4CCCCC4)CC3)s2)cc1 (stereo not drawn)
- EC50 [2]: 820 nM

SMILES: Cc1cc(Cl)ccc1-c1cccc(COc2ccc([C@H](CC(=O)O)c3nccn3C)cc2)c1
- Kp [14]: 0.04

SMILES: CC#C[C@@H](CC(=O)O)c1ccc(OCc2ccc(CN3CCC4(C=Cc5ccccc54)CC3)cc2)cc1 [LY2881835]
- Kp at 0.75 h [15]: 2.5
- half-life at 100 µM [1]: 18 min
- Cmax [10]: 2850 ng/mL
- EC50 [2]: 134 nM
- AUC(0-t) at 8 h [11]: 5150 ng·h/mL
- half-life at 100 µM [3]: 2 min
- Kp at 0.75 h [16]: 0.14
- Papp A→B [4]: 15 ×10⁻⁶ cm/s
- Ratio [5]: 0.4
- half-life [12]: 78 min
- Tmax [13]: 42 min

SMILES: CC#C[C@@H](CC(=O)O)c1ccc(OCc2ccc(C(=O)N[C@H]3CCCc4ccccc43)cc2)cc1
- Kp at 0.75 h [15]: 0.9
- EC50 [8]: 28 nM
- half-life at 100 µM [1]: 214 min
- EC50 [9]: 42 nM
- Cmax [10]: 3770 ng/mL
- EC50 [2]: 39 nM
- AUC(0-t) at 8 h [11]: 3760 ng·h/mL
- half-life at 100 µM [3]: 27 min
- Kp at 0.75 h [16]: 0.006
- Papp A→B [4]: 15.2 ×10⁻⁶ cm/s
- Ratio [5]: 1.2
- half-life [12]: 180 min
- Tmax [13]: 15 min

SMILES: CC#CC(CC(=O)O)c1ccc(OCc2ccc(C(=O)N3CCN(c4ccc(C)cc4)CC3)s2)cc1 (stereo not drawn)
- EC50 [2]: 211 nM

SMILES: CC#CC(CC(=O)O)c1ccc(OCc2ccc(C(=O)N3CCN(c4ccc(C(C)(C)C)cc4)CC3)s2)cc1 (stereo not drawn)
- EC50 [2]: 417 nM

SMILES: CC#C[C@@H](CC(=O)O)c1ccc(OCc2ccc(C(=O)N3CCN(c4ccc(F)cc4)CC3)s2)cc1
- Kp at 1 h [6]: 0.018
- Kp at 1 h [7]: 15.1
- EC50 [8]: 25 nM
- half-life at 100 µM [1]: 64 min
- EC50 [9]: 31 nM
- Cmax [10]: 13300 ng/mL
- EC50 [2]: 47 nM
- AUC(0-t) at 8 h [11]: 28400 ng·h/mL
- half-life at 100 µM [3]: 120 min
- Papp A→B [4]: 20.6 ×10⁻⁶ cm/s
- Ratio [5]: 0.8
- half-life [12]: 228 min
- Tmax [13]: 48 min

SMILES: O=C(O)CC1COc2cc(OCc3ccc(C(=O)N4CCN(c5ccc(F)cc5)CC4)s3)ccc21 (stereo not drawn)
- EC50 [2]: > 1670 nM
